Among the data in ChEMBL document CHEMBL3826925, “Design, synthesis and biological evaluation of PSMA/hepsin-targeted heterobivalent ligands” (Eur J Med Chem, 2016) are IC50 and Drug uptake values, retold here.

For one series, the target named is Serine protease hepsin (Homo sapiens, UniProt P05981). The series is described as follows: Inhibition of recombinant human hepsin using Boc-QAR-AMC as substrate preincubated for 30 mins followed by substrate addition by fluorescence assay.
Series [1] can be described thus: Drug uptake in human PC3-ML cells expressing PSMA at 10 to 1000 nM after 4 hrs by flow cytometry. Format: ADME, cell-based. Particulars: 1 µM; call rule not given here. Background: In flow cytometry, cells or beads pass a laser one at a time.
Series [2] in a line: Drug uptake in human PC3-ML cells expressing hepsin/PSMA at 100 to 1000 nM after 4 hrs by flow cytometry. It is filed as ADME, cell-based. Particulars: 1 µM. The method, boiled down: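 Cells seeded at 5 × 10^5 per well and grown 48 h to full adhesion. Medium then replaced with compound in RPMI 1640 with 10% FBS for 4 h (methods state final concentration 10 µg/mL). Cells washed twice with cold PBS, fixed in 4% paraformaldehyde for 10 min, and uptake read by flow cytometry.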

In series [3] the target is Glutamate carboxypeptidase 2 (Homo sapiens, UniProt Q04609). Nature of the series: Inhibition of PSMA (unknown origin) assessed as reduction in glutamate formation using NAAG as substrate preincubated for 30 mins followed by substrate addition by Amplex red assay.
Sequence of Glutamate carboxypeptidase 2 (Q04609 whole entry): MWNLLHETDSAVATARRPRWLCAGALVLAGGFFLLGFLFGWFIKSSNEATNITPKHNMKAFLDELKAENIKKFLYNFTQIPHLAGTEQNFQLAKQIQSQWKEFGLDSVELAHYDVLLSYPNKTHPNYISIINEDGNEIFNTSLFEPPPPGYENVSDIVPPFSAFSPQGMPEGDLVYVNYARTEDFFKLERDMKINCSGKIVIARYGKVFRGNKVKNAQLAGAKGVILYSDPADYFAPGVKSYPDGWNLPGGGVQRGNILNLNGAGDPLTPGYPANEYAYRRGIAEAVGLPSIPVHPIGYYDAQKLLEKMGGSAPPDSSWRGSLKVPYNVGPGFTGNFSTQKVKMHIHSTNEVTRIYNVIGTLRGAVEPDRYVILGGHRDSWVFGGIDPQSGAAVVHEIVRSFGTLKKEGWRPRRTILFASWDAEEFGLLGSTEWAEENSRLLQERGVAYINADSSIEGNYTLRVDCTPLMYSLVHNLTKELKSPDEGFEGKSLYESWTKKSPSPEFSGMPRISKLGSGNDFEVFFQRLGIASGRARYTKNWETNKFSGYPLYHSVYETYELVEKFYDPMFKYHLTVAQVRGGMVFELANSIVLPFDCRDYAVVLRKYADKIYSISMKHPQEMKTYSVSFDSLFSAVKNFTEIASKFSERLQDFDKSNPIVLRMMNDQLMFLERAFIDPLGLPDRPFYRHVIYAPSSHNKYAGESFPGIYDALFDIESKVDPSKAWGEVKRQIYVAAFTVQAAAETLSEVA
Series [4] deals with Tumour. The series is described as follows: Drug uptake in tumor of NOD/Shi-scid/IL-2Rgamma null mouse xenografted with human PC3-ML cells expressing PSMA at 1 nmol, iv measured 24 hrs post dosing by near infrared optical imaging analysis. It is filed as ADME, organism-based, Neoplasm. Particulars: in vivo. The essentials: (§1)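 Six-week-old male NSG mice received 1 million tumor cells subcutaneously in the upper flank. Two weeks later, 1 nmol of the Cy7-labelled ligand in 100 uL PBS was injected via tail vein. NIR fluorescence images were taken 24 hr post injection with a small-animal imaging system.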
A general note: Xenograft models place foreign cells or tissue in a host animal.

Series [5] relates to Tumour. The series is described as follows: Drug uptake in tumor of NOD/Shi-scid/IL-2Rgamma null mouse xenografted with human PC3-ML cells expressing PSMA/HPN at 1 nmol, iv measured 24 hrs post dosing by near infrared optical imaging analysis. It is filed as ADME, organism-based, Neoplasm. Particulars: in vivo. The method, boiled down:
as §1

The structures appear in SMILES notation.

Sequence of Serine protease hepsin (P05981 1-162 limits assumed): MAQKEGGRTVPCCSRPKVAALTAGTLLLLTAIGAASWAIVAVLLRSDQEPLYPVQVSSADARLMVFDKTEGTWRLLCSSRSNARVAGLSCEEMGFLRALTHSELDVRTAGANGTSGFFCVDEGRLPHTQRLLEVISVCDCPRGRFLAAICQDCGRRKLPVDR
Sequence of Serine protease hepsin (P05981 163-417 limits assumed): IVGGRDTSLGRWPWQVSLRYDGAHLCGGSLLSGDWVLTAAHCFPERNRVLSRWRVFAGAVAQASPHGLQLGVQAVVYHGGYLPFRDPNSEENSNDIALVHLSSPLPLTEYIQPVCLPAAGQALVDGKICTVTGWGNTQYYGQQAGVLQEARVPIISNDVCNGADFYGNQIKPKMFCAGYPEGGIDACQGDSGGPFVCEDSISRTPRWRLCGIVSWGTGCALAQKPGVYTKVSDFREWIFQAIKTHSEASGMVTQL

On to `N=C(N)c1ccc2[nH]c(-c3ccccc3O)cc2c1`, for which the concentration for half-maximal inhibition (IC50) (commonly the midpoint of a concentration-inhibition curve) at Serine protease hepsin came out at 44 µM.

In the case of `COc1ccc(-c2ccc(O)c(-c3cc4cc(C(=N)N)ccc4[nH]3)c2)cc1`, the IC50 on Serine protease hepsin was 7.3 µM.

Turning to `N=C(N)c1ccc2[nH]c(-c3cc(-c4ccccc4)ccc3O)cc2c1`, the concentration for half-maximal inhibition (IC50) at Serine protease hepsin turned out to be 8.9 µM.

On to `N=C(N)c1ccc2[nH]c(-c3cc(-c4ccc(F)cc4)ccc3O)cc2c1`, for which, on Serine protease hepsin, the IC50 came to 5.9 µM.

`N=C(N)c1ccc2[nH]c(-c3cc(-c4ccc(CN)cc4)ccc3O)cc2c1`: the IC50 on Serine protease hepsin was 9.3 µM.

For the compound `CC(C)(C)OC(=O)NCc1ccc(-c2ccc(O)c(-c3cc4cc(C(=N)N)ccc4[nH]3)c2)cc1`, the IC50 on Serine protease hepsin was found to be 11 µM.

As for `N=C(N)c1ccc2[nH]c(-c3cc(-c4cccs4)ccc3O)cc2c1`, the IC50 at Serine protease hepsin turned out to be 70 µM.

In the case of `N=C(N)c1ccc2[nH]c(-c3cc(-c4ccc(C(F)(F)F)cc4)ccc3O)cc2c1`, at Serine protease hepsin, the IC50 was 14 µM.

As for `N=C(N)c1ccc2[nH]c(-c3cc(-c4ccc(Cl)cc4)ccc3O)cc2c1`, the concentration for half-maximal inhibition (IC50) on Serine protease hepsin was 23 µM.

Turning to `CC(=O)NC(=N)c1ccc2[nH]c(-c3cc(-c4ccc(CNC(=O)[C@H](CCCCNC(=O)CCCCC[N+]5=C(/C=C/C6=CC(=C/C=C7/N(C)c8ccc(S(=O)(=O)O)cc8C7(C)C)/CCC6)C(C)(C)c6cc(S(=O)(=O)O)ccc65)NC(=O)CCCCCCC(=O)NCCCCC(NC(=O)N[C@@H](CCC(=O)O)C(=O)O)C(=O)O)cc4)ccc3O)cc2c1` (stereo partly specified), the Drug uptake result in series [1] and in series [2] was “Active” in each case. Moreover, in series [3], the concentration for half-maximal inhibition (IC50) came out at 0.025 µM.

As for `CN1/C(=C/C=C2C=C(/C=C/C3=[N+](CCCCCC(=O)NCCCC[C@H](NC(=O)CCCCCCC(=O)NCCCCC(NC(=O)N[C@@H](CCC(=O)O)C(=O)O)C(=O)O)C(=O)NCc4ccc(-c5ccc(O)c(-c6cc7cc(C(=N)N)ccc7[nH]6)c5)cc4)c4ccc(S(=O)(=O)O)cc4C3(C)C)CCC/2)C(C)(C)c2cc(S(=O)(=O)O)ccc21` (stereo partly specified), the Drug uptake result in series [1] is reported as “Active”; in the series with Tumour [4], “Not Active”; in series [2] it was “Active”; in the series on Tumour [5], “Active”.
